Measured values: ChEMBL document CHEMBL4428023, “1,4-Dihydropyridines Active on the SIRT1/AMPK Pathway Ameliorate Skin Repair and Mitochondrial Function and Exhibit Inhibition of Proliferation in Cancer Cells” (J Med Chem, 2016)
Active and inactive are the calls of the source. The calls are words filed in the database; no cut-off is given here.

Key:
[1] = biological target: T1, NAD-dependent protein deacetylase sirtuin-1 (Homo sapiens) (UniProt Q96EB6); experiment: Activation of SIRT1 in […] at 1 uM by fluorimetric assay; type: cell-free; details: HaCaT, TDE = time-dependent effect
T1 sequence (whole entry): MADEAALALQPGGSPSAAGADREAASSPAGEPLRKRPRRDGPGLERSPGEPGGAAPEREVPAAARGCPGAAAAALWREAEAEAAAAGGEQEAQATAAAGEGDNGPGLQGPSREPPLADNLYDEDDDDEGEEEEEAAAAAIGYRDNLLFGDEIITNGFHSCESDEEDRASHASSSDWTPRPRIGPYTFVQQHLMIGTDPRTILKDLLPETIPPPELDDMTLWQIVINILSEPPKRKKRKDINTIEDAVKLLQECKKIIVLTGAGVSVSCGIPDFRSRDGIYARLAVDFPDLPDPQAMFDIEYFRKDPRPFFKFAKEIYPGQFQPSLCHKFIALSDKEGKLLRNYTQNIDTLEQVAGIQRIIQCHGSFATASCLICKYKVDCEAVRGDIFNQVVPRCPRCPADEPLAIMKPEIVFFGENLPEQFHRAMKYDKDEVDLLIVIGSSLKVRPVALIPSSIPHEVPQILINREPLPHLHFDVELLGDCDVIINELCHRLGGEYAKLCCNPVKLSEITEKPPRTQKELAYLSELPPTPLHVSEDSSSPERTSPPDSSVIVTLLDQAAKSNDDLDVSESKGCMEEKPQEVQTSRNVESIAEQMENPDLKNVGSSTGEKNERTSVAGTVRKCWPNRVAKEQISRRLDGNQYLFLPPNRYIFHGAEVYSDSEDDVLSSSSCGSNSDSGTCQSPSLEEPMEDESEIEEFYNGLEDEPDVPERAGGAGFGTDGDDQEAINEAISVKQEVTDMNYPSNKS

[2] = biological target: T1, NAD-dependent protein deacetylase sirtuin-1 (Homo sapiens); experiment: Activation of SIRT1 in human HaCaT cells assessed as H4K16 deacetylation at 1 uM after 1 hr by Western blotting method; type: cell-based
Method in brief: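 HaCaT cells treated 1 h at 1 µM, DMSO as solvent control. Cells lysed in Laemmli buffer and immunoblotted for acetyl-H4K16 (1:1000), with total histone H4 as loading control. Bands quantified by densitometry. At least three independent experiments.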

[3] = biological target: T1, NAD-dependent protein deacetylase sirtuin-1 (Homo sapiens); experiment: Activation of full-length GST-tagged recombinant human SIRT1 assessed as enzyme activity obtained with subtraction of intrinsic fluorescence using p53-based untagged peptide as substrate at 50 uM after 30 mins by SIRTainty assay
HaCaT [4] = experiment: Activation of AMPK/SIRT1 in human HaCaT cells assessed as nitric oxide production at 1 uM incubated for 1 hr by DAF-2D staining-based fluorescence assay; type: cell-based
Method in brief: (§1)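 HaCaT keratinocytes grown in DMEM with 10% FBS and antibiotics. Cells treated 1 h (single-point 1 µM; dose-response at 5, 25, 50 µM). 5 µM DAF-2D added to complete medium. Cells then washed in PBS, trypsinized and analysed by flow cytometry for DAF fluorescence (ex 485/em 538 nm). Read-out is % DAF-positive cells relative to DMSO control.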

[5] = biological target: 3',5'-cyclic-AMP phosphodiesterase 4D (Homo sapiens) (UniProt Q08499); experiment: Inhibition of recombinant human PDE4D assessed as phosphate release using cAMP as substrate at 50 uM after 60 mins by malachite green assay
Method in brief: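 Recombinant human PDE4D (20 mU) in 10 mM Tris-HCl pH 7.4 with cAMP substrate. Compounds at 50 µM in DMSO; rolipram 10 µM as positive control. Incubated 60 min at 37 °C, then phosphate release measured by malachite green absorbance at 620 nm. Mean of three determinations.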

[6] = biological target: T1, NAD-dependent protein deacetylase sirtuin-1 (Homo sapiens); experiment: Activation of full-length GST-tagged recombinant human SIRT1 assessed as enzyme activity obtained without subtraction of intrinsic fluorescence using p53-based untagged peptide as substrate at 50 uM after 30 mins by SIRTainty assay
C2C12 [7] = experiment: Activation of AMPK/SIRT1 in mouse C2C12 cells assessed as increase in mitochondrial density at 30 uM after 16 hrs by Mitotracker Green staining-based confocal microscopy; type: cell-based
Method in brief: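 Murine C2C12 myoblasts plated on coverslips and grown overnight at 37 °C, 5% CO2. Then switched to serum-free HBSS, pH 7.4, and treated 16 h at 30 µM, alone or with 5 µM compound C or EX-527. Mitotracker Green (200 nM final) added for the last 30 min. Cells fixed in 4% paraformaldehyde, permeabilized and imaged by confocal microscopy, with settings fixed on untreated cells. Plate fluorescence also quantified.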

C2C12 [8] = experiment: Activation of AMPK/SIRT1 in mouse C2C12 cells assessed as increase in mitochondrial density at 30 uM after 16 hrs by Mitotracker Green staining-based confocal microscopy in presence of EX-527; type: cell-based
Method in brief: (§2)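 C2C12 myoblasts plated overnight, then in serum-free HBSS pH 7.4 and treated 16 h at 30 µM, alone or with 5 µM inhibitor (EX-527 or compound C). Mitotracker Green at 200 nM final was added for the last 30 min. Cells were fixed in 4% paraformaldehyde, permeabilized with Triton X-100 and imaged by confocal microscopy with fixed settings. Alternatively, mitochondrial fluorescence was quantified in plates.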

Mus musculus [9] = experiment: Wound healing activity in CD1 mouse assessed as decrease in epithelial gap at 1 uM administered topically on wound everyday for 14 days by biopsy punch assay; type: functional, organism-based
Method in brief: (§3)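 Male CD1 mice, 8 weeks old, anaesthetized i.p. with medetomidine 1 mg/kg plus ketamine 75 mg/kg, then biopsy-punch wounded. Compound (1 µM) in 20 µL saline applied directly to the wound daily for 14 days; solvent-treated group as control. Epithelial gap and % wound closure followed over time.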

Mus musculus [10] = experiment: Wound healing activity in CD1 mouse assessed as increased wound closure at 1 uM administered topically on wound everyday for 14 days by biopsy punch assay; type: functional, organism-based; method in brief: as §3
Cavia porcellus [11] = species: Cavia porcellus; experiment: Potency index, ratio of potency for test compound to potency for nifedipine for inhibition of calcium channel in guinea pig ileum longitudinal smooth muscle assessed as inhibition of calcium-induced contraction; type: tissue-based
HaCaT [12] = experiment: Activation of AMPK/SIRT1 in human HaCaT cells assessed as nitric oxide production incubated for 1 hr by DAF-2D staining-based fluorescence assay; type: cell-based; method in brief: as §1
C2C12 [13] = experiment: Activation of AMPK/SIRT1 in mouse C2C12 cells assessed as increase in mitochondrial density at 30 uM after 16 hrs by Mitotracker Green staining-based confocal microscopy in presence of compound C; type: cell-based; method in brief: as §2
HaCaT [14] = experiment: Activation of AMPK/SIRT1 in human HaCaT cells assessed as nitric oxide production at 10 uM incubated for 1 hr in presence of compound C by DAF-2D staining-based fluorescence assay; type: cell-based
Method in brief: (§4)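 HaCaT cells in DMEM with 10% FBS. DHP (10 µM) given for 1 h alone or together with 10 µM AMPK inhibitor compound C or 10 µM SIRT1 inhibitor EX-527. Intracellular NO read by flow cytometry after loading with 5 µM DAF-2D in medium (ex 485/em 538 nm). Expressed as % DAF-positive cells versus DMSO.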

HaCaT [15] = experiment: Activation of AMPK/SIRT1 in human HaCaT cells assessed as nitric oxide production at 10 uM incubated for 1 hr in presence of EX-527 by DAF-2D staining-based fluorescence assay; type: cell-based; method in brief: as §4
Cavia porcellus [16] = species: Cavia porcellus; experiment: Antagonist activity at calcium channel in guinea pig smooth muscle assessed as inhibition of calcium-induced contraction in K+-depolarized aortic strips at 50 uM
Method in brief: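 Guinea-pig isolated aortic strips depolarized with 80 mM K+; read-out is percent inhibition of calcium-induced contraction.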

[17] = Antagonist activity at calcium channel in guinea pig smooth muscle assessed as inhibition of calcium-induced contraction in K+-depolarized aortic strips; details: Cavia porcellus
HaCaT [18] = experiment: Activation of AMPK/SIRT1 in human HaCaT cells assessed as nitric oxide production up to 50 uM incubated for 1 hr by DAF-2D staining-based fluorescence assay; type: cell-based
Method in brief: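 HaCaT keratinocytes in DMEM with 10% FBS; treated 1 h (dose-response at 5, 25, 50 µM; screen at 1 µM), DMSO solvent control. 5 µM DAF-2D added to the medium; cells washed, trypsinized and analysed by flow cytometry. Read-out is % DAF-positive cells relative to DMSO.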

HEY = experiment: Antiproliferative activity against human HEY cells assessed as cell viability after 72 hrs by MTT assay; type: functional, cell-based
Method in brief: (§5)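 Cells grown in RPMI with 10% fetal calf serum and penicillin, seeded in sextuplicate at 3 × 10^3 cells/well. After 24 h, cells were exposed 72 h to 5–200 µM. Viability was measured by MTT and expressed as treated/untreated × 100. IC50 was calculated from three independent experiments, reported as mean ± SD.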

Caov-3 cell line = experiment: Antiproliferative activity against human Caov3 cells assessed as cell viability after 72 hrs by MTT assay; type: functional, cell-based; details: Caov-3, 72 h; method in brief: as §5
SK-OV-3 = experiment: Antiproliferative activity against human SKOV3 cells assessed as cell viability after 72 hrs by MTT assay; type: functional, cell-based; details: SK-OV-3, 72 h; method in brief: as §5
NCI-H1299 = experiment: Antiproliferative activity against human NCI-H1299 cells assessed as cell viability after 72 hrs by MTT assay; type: functional, cell-based; details: NCI-H1299, 72 h; method in brief: as §5
[19] = Antiproliferative activity against human SAN cells assessed as cell viability after 72 hrs by MTT assay; type: functional, cell-based; method in brief: as §5
LoVo = experiment: Antiproliferative activity against human LoVo cells assessed as cell viability after 72 hrs by MTT assay; type: functional, cell-based; method in brief: as §5
[20] = biological target: T1, NAD-dependent protein deacetylase sirtuin-1 (Homo sapiens); experiment: Activation of SIRT1 in human M14 cells assessed as deacetylation of acetyl-H4K16 after 48 hrs by Western blotting method; type: cell-based
Method in brief: (§6)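 M14 melanoma and H1299 lung cancer cells treated 48 h at 5, 10 and 20 µM. Total protein extracts immunoblotted for acetyl-H4K16, with β-actin as loading control. Detection by HRP secondary antibodies and enhanced chemiluminescence. Bands quantified by densitometry.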

M14 = experiment: Antiproliferative activity against human M14 cells assessed as cell viability after 72 hrs by MTT assay; type: functional, cell-based; details: M14, 72 h; method in brief: as §5
A549 = experiment: Antiproliferative activity against human A549 cells assessed as cell viability after 72 hrs by MTT assay; type: functional, cell-based; details: A549, 72 h; method in brief: as §5
[21] = biological target: T1, NAD-dependent protein deacetylase sirtuin-1 (Homo sapiens); experiment: Activation of SIRT1 in human NCI-H1299 cells assessed as deacetylation of acetyl-H4K16 after 48 hrs by Western blotting method; type: cell-based; method in brief: as §6
A2780 = experiment: Antiproliferative activity against human A2780 cells assessed as cell viability after 72 hrs by MTT assay; type: functional, cell-based; details: A2780, 72 h; method in brief: as §5
HT-29 = experiment: Antiproliferative activity against human HT-29 cells assessed as cell viability after 72 hrs by MTT assay; type: functional, cell-based; details: HT-29, 72 h; method in brief: as §5
[22] = biological target: T1, NAD-dependent protein deacetylase sirtuin-1 (Homo sapiens); details: HaCaT, 1 uM

Sequence of 3',5'-cyclic-AMP phosphodiesterase 4D (Homo sapiens) (Q08499 whole entry): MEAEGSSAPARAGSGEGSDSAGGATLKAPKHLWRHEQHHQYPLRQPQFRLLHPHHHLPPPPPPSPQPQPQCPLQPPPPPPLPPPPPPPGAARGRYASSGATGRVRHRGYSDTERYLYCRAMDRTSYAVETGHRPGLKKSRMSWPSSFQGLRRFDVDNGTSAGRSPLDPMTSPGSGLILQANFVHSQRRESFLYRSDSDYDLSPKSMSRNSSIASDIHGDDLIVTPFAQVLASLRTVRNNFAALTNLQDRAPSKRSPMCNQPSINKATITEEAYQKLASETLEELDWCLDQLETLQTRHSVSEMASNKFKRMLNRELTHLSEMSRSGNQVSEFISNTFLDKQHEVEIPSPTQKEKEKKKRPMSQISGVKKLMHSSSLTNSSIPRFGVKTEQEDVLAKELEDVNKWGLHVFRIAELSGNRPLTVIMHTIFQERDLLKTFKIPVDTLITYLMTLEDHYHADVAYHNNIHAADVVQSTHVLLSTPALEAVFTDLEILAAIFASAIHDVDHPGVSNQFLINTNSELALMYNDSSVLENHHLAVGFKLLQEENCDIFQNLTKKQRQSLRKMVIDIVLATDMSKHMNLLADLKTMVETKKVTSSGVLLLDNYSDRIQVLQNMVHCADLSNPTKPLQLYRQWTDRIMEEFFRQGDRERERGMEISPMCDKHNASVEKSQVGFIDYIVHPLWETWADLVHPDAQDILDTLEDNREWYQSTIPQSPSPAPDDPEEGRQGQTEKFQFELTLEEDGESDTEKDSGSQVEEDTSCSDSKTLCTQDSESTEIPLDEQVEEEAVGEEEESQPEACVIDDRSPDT

## Oc1ccc(/C=C/c2cc(O)cc(O)c2)cc1
[1]
  Activity: Tde
[2]
  Activity: Active

## CCOC(=O)C1=CN(Cc2ccccc2)C=C(C(=O)OCC)C1c1ccccc1
[3]
  Activity: 164%
HaCaT [4]
  Activity: Active
[5]
  inhibition: inactive
[6]
  Activity: 217%
[2]
  Activity: Active

## O=C(O)C1=CN(Cc2ccccc2)C=C(C(=O)O)C1c1ccco1
[3]
  Activity: 41%
[6]
  Activity: 41%
C2C12 [7]
  Activity: inactive

## CCOC(=O)C1=CN(Cc2ccccc2)C=C(C(=O)OCC)C1c1ccsc1
C2C12 [8]
  Activity: inactive
[3]
  Activity: 126%
Mus musculus [9]
  Activity: Active
Mus musculus [10]
  Activity: Active
HaCaT [4]
  Activity: Active
[5]
  inhibition: inactive
[6]
  Activity: 404%
[1]
  Activity: Tde
C2C12 [7]
  Activity: Active
Cavia porcellus [11]
  Ratio: 266
HaCaT [12]
  Activity: Dose-dependent effect
C2C12 [13]
  Activity: inactive
HaCaT [14]
  Activity: inactive
HaCaT [15]
  Activity: inactive
[2]
  Activity: Active
Cavia porcellus [16]
  inhibition: 13%

## COC(=O)C1=C(C)NC(C)=C(C(=O)OC)C1c1ccccc1[N+](=O)[O-] [NIFEDIPINE]
[17]
  IC50: 0.009 µM
HaCaT [18]
  Activity: inactive

## CCOC(=O)C1=CN(Cc2ccccc2)C=C(C(=O)OCC)C1c1ccc(CN2CCN(C)CC2)cc1
[3]
  Activity: 68%
HEY
  IC50: 15 µM
Caov-3 cell line
  IC50: 24 µM
SK-OV-3
  IC50: 35 µM
HaCaT [4]
  Activity: Active
NCI-H1299
  IC50: 24 µM
[19]
  IC50: 16 µM
LoVo
  IC50: 15 µM
[6]
  Activity: 152%
HaCaT [14]
  Activity: inactive
[20]
  Activity: Dose-dependent effect
HaCaT [15]
  Activity: inactive
M14
  IC50: 8 µM
A549
  IC50: 20 µM
[21]
  Activity: Dose-dependent effect
A2780
  IC50: 10 µM
HT-29
  IC50: 11 µM

## CCOC(=O)C1=CN(Cc2ccccc2)C=C(C(=O)OCC)C1c1ccco1
[3]
  Activity: 64%
Mus musculus [9]
  Activity: Active
Mus musculus [10]
  Activity: Active
HaCaT [4]
  Activity: Active
[5]
  inhibition: inactive
[6]
  Activity: 294%
[1]
  Activity: Tde
HaCaT [12]
  Activity: Dose-dependent effect
[2]
  Activity: Active

## CC(NC(=O)c1ccccc1/N=C/c1c(O)ccc2ccccc12)c1ccccc1 (stereo not given)
[22]
  inhibition: Active
